In ChEMBL document CHEMBL1145382, “Novel ergopeptides as dual ligands for adenosine and dopamine receptors” (J Med Chem, 2007) one finds Activity data, which are given here for 17 molecules.

Assay [1] deals with T1, Adenosine receptor A2a (Homo sapiens, UniProt P29274). Description: Antagonist activity at adenosine A2A receptor in SH-SY5Y cells assessed as CGS-induced intracellular cAMP production at 50 uM. In kind it is functional, cell-based. The method in brief:
(§1)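 SH-SY5Y neuroblastoma cells, endogenous A2AR, stably carrying human D2LR. Serum-starved 12-16 h, in HBSS with 50 µM zardaverine for 10 min, then 50 µM ergopeptide, alone or with the A2AR agonist CGS. 35 min total incubation. cAMP by competitive enzyme immunoassay. Three to six determinations, Student's t test.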
A general note: Changes in cAMP serve as a functional read-out for many G protein-coupled receptors.

The target in assay [2] is T1, Adenosine receptor A2a. Description: Agonist activity at adenosine A2A receptor in SH-SY5Y cells assessed as CGS-induced intracellular cAMP production at 50 uM. In kind it is functional, cell-based. The procedure, abridged: as §1
The target of assay [3] is T1, Adenosine receptor A2a. Description: Displacement of [3H]CGS 21680 from adenosine A2A receptor in lamb striatum membrane at 50 uM after 2 hrs. To be noted: Ovis aries, target entry is the homologue from another species. The class given is cell membranes. The procedure, abridged: (§2)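 Single-concentration screen at 50 µM ergopeptide on lamb striatal membranes (0.5 mg protein/mL), 22 °C, 50 mM Tris-HCl pH 7.4. Radioligands: [3H]SCH 23390 1.2 nM (D1), [3H]YM 09151-2 0.9 nM (D2), [3H]R-PIA 2.2 nM (A1, with MgCl2 and ADA), [3H]CGS 21680 20.1 nM (A2A, with MgCl2 and ADA). Specific binding displaced, after filtration and scintillation counting.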
(Loss of bound radioactivity is the signal in a displacement assay; it reports binding, not function.)

Assay [4] deals with D(1A) dopamine receptor (Homo sapiens) (UniProt P21728). Description: Antagonist activity at dopamine D1 receptor transfected in mouse L(tk-) cells assessed as inhibition of SKF-induced stimulation of forskolin-induced cAMP levels. In kind it is functional, cell-based. The procedure, abridged:
(§3)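 Mouse Ltk- fibroblasts cotransfected with human A1R and D1R, serum-starved 12-16 h. In HBSS with 50 µM zardaverine, then 50 µM ergopeptide, with or without 20 nM SKF or 50 µM SCH. 35 min total incubation. cAMP by competitive enzyme immunoassay. Three to six determinations, t test.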

Assay [5] shares this target. Description: Agonist activity at dopamine D1 receptor transfected in mouse L(tk-) cells assessed as stimulation of cAMP levels. In kind it is functional, cell-based. The procedure, abridged: as §3
The target is the same in assay [6]. Description: Displacement of [3H]SCH 23390 from dopamine D1 receptor in lamb striatum membrane at 50 uM after 1 hr. In kind it is cell membranes. The note with it: Ovis aries, target entry is the homologue from another species. The method in brief: as §2
For assay [7], the target named is T2, Adenosine receptor A1 (Homo sapiens) (UniProt P30542).
T2 sequence (whole entry): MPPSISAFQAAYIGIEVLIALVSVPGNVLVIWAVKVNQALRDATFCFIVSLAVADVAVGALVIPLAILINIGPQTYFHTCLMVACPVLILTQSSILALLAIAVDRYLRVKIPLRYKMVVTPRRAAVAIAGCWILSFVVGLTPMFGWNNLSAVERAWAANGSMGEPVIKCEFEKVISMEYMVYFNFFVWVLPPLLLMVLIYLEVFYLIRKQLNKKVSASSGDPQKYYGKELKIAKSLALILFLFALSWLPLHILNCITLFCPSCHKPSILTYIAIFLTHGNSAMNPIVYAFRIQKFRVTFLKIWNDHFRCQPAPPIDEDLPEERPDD
Description: Antagonist activity at adenosine A1 receptor transfected in mouse L(tk-) cells assessed as inhibition of R-PIA-induced decrease in forskolin-induced cAMP levels. In kind it is functional, cell-based. The method in brief:
(§4)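 Mouse Ltk- fibroblasts cotransfected with human A1R and D1R, preincubated 5-10 min at 22 °C with 50 µM SCH to block D1R. Then 50 µM zardaverine, 10 µM forskolin, and 50 µM ergopeptide, with or without 20 nM R-PIA or 50 µM DPCPX. 35 min total. cAMP by enzyme immunoassay. Three to six determinations.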

For assay [8], the target named is D(2) dopamine receptor (Homo sapiens) (UniProt P14416). Description: Displacement of [3H]YM 09151-2 from dopamine D2 receptor in lamb striatum membrane at 50 uM after 2 hrs. To be noted: Ovis aries, target entry is the homologue from another species. In kind it is cell membranes. The method in brief: as §2
D(2) dopamine receptor (Homo sapiens), sequence (P14416 whole entry): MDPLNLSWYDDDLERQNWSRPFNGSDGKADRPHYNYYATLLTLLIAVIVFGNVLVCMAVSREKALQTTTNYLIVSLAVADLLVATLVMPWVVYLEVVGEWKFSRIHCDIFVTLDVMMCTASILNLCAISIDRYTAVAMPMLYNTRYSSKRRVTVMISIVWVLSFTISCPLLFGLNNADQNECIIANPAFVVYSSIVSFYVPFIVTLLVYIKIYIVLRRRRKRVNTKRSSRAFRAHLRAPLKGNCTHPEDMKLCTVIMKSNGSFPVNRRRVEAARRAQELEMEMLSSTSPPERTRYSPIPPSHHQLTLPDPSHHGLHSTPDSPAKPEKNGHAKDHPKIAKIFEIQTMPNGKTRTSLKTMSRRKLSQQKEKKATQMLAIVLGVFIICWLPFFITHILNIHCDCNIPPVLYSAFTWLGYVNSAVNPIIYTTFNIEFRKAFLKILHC
Assay [9] shares this target. Description: Agonist activity at dopamine D2 receptor in SH-SY5Y cells assessed as inhibition of forskolin-activated intracellular cAMP production at 50 uM. In kind it is functional, cell-based. The method in brief:
(§5)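 SH-SY5Y cells expressing human D2LR, preincubated 5-10 min at 22 °C with 5 µM ZM to block A2AR. Then 50 µM zardaverine, 10 µM forskolin, and 50 µM ergopeptide, with or without 150 nM quinpirole or 50 µM raclopride. 35 min total. cAMP by enzyme immunoassay. Three to six determinations, t test.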

Assay [10] addresses T2, Adenosine receptor A1 (Homo sapiens). Description: Agonist activity at adenosine A1 receptor transfected in mouse L(tk-) cells assessed as decrease in forskolin-induced cAMP levels. In kind it is functional, cell-based. The procedure, abridged:
as §4

Assay [11] shares this target. Description: Displacement of [3H]R-PIA from adenosine A1 receptor in lamb striatum membrane at 50 uM after 1 hr. The note with it: Ovis aries, target entry is the homologue from another species. The class given is cell membranes. The method in brief:
as §2

Assay [12] concerns the target D(2) dopamine receptor (Homo sapiens) (UniProt P14416). Description: Antagonist activity at dopamine D2 receptor in SH-SY5Y cells assessed as effect on forskolin-activated intracellular cAMP production at 50 uM. In kind it is functional, cell-based. The method in brief: as §5

The source made the active and inactive calls. The rule behind the calls is not given here. Non-standard residues stand in square brackets, D forms with d. Residues, ends and D or L forms follow the SMILES beside them. Phe(4-NO2) = N[C@@H](Cc1ccc([N+](=O)[O-])cc1)C(=O)O; Phe(4-F) = N[C@@H](Cc1ccc(F)cc1)C(=O)O; hCha = N[C@@H](CCC1CCCCC1)C(=O)O

T1 sequence (P29274 whole entry): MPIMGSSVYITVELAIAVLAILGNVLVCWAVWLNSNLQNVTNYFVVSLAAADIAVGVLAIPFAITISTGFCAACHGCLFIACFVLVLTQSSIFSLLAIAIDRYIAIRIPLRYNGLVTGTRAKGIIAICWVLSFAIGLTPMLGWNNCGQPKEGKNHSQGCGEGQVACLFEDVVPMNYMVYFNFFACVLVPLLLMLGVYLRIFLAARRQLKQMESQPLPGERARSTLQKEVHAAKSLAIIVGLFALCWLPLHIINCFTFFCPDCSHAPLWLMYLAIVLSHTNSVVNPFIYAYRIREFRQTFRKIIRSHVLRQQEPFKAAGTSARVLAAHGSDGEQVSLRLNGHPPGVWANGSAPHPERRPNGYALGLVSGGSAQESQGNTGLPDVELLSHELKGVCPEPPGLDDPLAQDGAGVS
D(1A) dopamine receptor (Homo sapiens), sequence (P21728 whole entry): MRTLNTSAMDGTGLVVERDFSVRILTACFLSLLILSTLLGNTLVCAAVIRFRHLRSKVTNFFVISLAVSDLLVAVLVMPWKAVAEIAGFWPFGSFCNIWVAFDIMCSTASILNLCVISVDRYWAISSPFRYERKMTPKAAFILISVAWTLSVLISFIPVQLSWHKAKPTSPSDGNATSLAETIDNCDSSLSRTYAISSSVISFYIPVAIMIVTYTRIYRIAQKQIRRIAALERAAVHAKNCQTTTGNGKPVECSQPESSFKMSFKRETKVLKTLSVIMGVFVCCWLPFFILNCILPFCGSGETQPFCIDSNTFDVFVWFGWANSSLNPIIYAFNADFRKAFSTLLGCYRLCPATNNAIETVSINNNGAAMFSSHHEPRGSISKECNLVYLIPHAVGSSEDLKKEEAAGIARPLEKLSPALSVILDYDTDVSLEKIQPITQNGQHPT

Consider `CC(C)[C@H](NC(=O)[C@H]1C=C2c3cccc4[nH]cc(c34)C[C@H]2N(C)C1)C(=O)N[C@@H](Cc1ccc([N+](=O)[O-])cc1)C(=O)N1CCC[C@H]1C(N)=O`, for which the outcome in [1], in assay [5], in [7] and in [9] was Active. In addition, the outcome in assay [2], in assay [4] and in assay [10] was inactive. In addition, the Activity in assay [3], in assay [6], in assay [8] and in [11] was below 40% throughout.
`CC(C)[C@H](NC(=O)[C@@H]1C=C2c3cccc4[nH]cc(c34)C[C@H]2N(C)C1)C(=O)N[C@@H](Cc1ccc(F)cc1)C(=O)N1CCC[C@H]1C(N)=O`: the result in assay [12], in assay [5] and in assay [7] was Active. In addition, the result in assay [2], in assay [4] and in [10] was inactive. The Activity in [3], in assay [6], in [8] and in assay [11] was below 40% each time.
For `CC(=O)N[C@H](C(=O)N[C@@H](Cc1ccc(F)cc1)C(=O)N1CCC[C@H]1C(N)=O)C(C)C` (Ac-Val-[Phe(4-F)]-Pro-NH2), the Activity in assay [3], in assay [6], in assay [8] and in assay [11] was below 40% throughout.
For `CC(C)[C@H](NC(=O)[C@H](Cc1ccc([N+](=O)[O-])cc1)NC(=O)[C@@H]1C=C2c3cccc4[nH]cc(c34)C[C@H]2N(C)C1)C(=O)N1c2ccccc2C[C@H]1C(N)=O`, the outcome in assay [2], in assay [4] and in [10] was inactive. Moreover, the Activity in [3], in [6], in [8] and in assay [11] was below 40% in each case. Also, the result in [5], in assay [7] and in assay [9] was Active.
`CC(=O)N[C@@H](CCC1CCCCC1)C(=O)N[C@H](C(=O)N1CCC[C@H]1C(N)=O)C(C)C` (Ac-[hCha]-Val-Pro-NH2): the Activity in assay [3], in assay [6], in assay [8] and in assay [11] was below 40% in each case.
As for `CC(C)[C@H](NC(=O)[C@@H]1C=C2c3cccc4[nH]cc(c34)C[C@H]2N(C)C1)C(=O)N[C@@H](Cc1ccc([N+](=O)[O-])cc1)C(=O)N1CCC[C@H]1C(N)=O`, the result in [1], in assay [5], in assay [7] and in assay [9] was Active. Also, the outcome in assay [2], in assay [4] and in assay [10] was inactive. Besides, the Activity in assay [3], in [6], in assay [8] and in assay [11] was below 40% in each case.
Regarding `CN1C[C@H](C(=O)N[C@@H](Cc2ccc([N+](=O)[O-])cc2)C(=O)N[C@@H](Cc2ccc(F)cc2)C(=O)N2CCCC(C(N)=O)C2)C=C2c3cccc4[nH]cc(c34)C[C@H]21` (some centres undefined), the result in [1], in assay [5], in [7] and in assay [9] was Active. The result in assay [2], in [4] and in assay [10] was inactive. In addition, the Activity in assay [3], in [6], in [8] and in [11] was below 40% in each case.
As for `CC(=O)N[C@@H](Cc1ccc([N+](=O)[O-])cc1)C(=O)N[C@@H](Cc1ccc(F)cc1)C(=O)N1CCCC(C(N)=O)C1` (some centres undefined), the Activity in [3], in assay [6], in assay [8] and in assay [11] was below 40% each time.
Turning to `CC(C)[C@H](NC(=O)[C@H](CCC1CCCCC1)NC(=O)[C@@H]1C=C2c3cccc4[nH]cc(c34)C[C@H]2N(C)C1)C(=O)N1CCC[C@H]1C(N)=O`, the result in assay [1], in assay [5], in assay [7] and in assay [9] was Active. Moreover, the outcome in assay [2], in [4] and in assay [10] was inactive. In addition, the Activity in [3], in [6], in [8] and in assay [11] was below 40% each time.
With `CC(=O)N[C@@H](Cc1ccc([N+](=O)[O-])cc1)C(=O)N[C@H](C(=O)N1c2ccccc2C[C@H]1C(N)=O)C(C)C`, the Activity in assay [3], in [6], in assay [8] and in [11] was below 40% throughout.
On to `CN1C[C@H](C(=O)N[C@@H](Cc2ccc([N+](=O)[O-])cc2)C(=O)N[C@@H](CCC2CCCCC2)C(=O)N2CCCC(C(N)=O)C2)C=C2c3cccc4[nH]cc(c34)C[C@H]21` (some centres undefined), for which the result in assay [2], in [4] and in assay [10] was inactive. Further, the Activity in assay [3], in assay [6], in [8] and in assay [11] was below 40% in each case. The outcome in assay [5], in assay [7] and in assay [9] was Active.
For `CN1C[C@H](C(N)=O)C=C2c3cccc4[nH]cc(c34)C[C@H]21`, the Activity in assay [3], in [6], in assay [8] and in assay [11] was below 40% throughout.
As to `CC(=O)N[C@H](C(=O)N[C@@H](CCC1CCCCC1)C(=O)N1CCCC(C(N)=O)C1)C(C)C` (some centres undefined), the Activity in assay [3], in assay [6], in assay [8] and in [11] was below 40% throughout.
As to `CC(=O)N[C@H](C(=O)N[C@@H](CCC1CCCCC1)C(=O)N1c2ccccc2C[C@H]1C(N)=O)C(C)C`, the Activity in [3], in assay [6], in assay [8] and in assay [11] was below 40% each time.
For the molecule `CC(=O)N[C@H](C(=O)N[C@@H](Cc1ccc([N+](=O)[O-])cc1)C(=O)N1CCC[C@H]1C(N)=O)C(C)C` (Ac-Val-[Phe(4-NO2)]-Pro-NH2), the Activity in assay [3], in assay [6], in [8] and in assay [11] was below 40% each time.
For the molecule `CC(=O)N[C@@H](Cc1ccc([N+](=O)[O-])cc1)C(=O)N[C@@H](CCC1CCCCC1)C(=O)N1CCCC(C(N)=O)C1` (some centres undefined), the Activity in [3], in [6], in assay [8] and in assay [11] was below 40% throughout.
Turning to `CC(=O)N[C@@H](CCC1CCCCC1)C(=O)N[C@@H](Cc1ccc(F)cc1)C(=O)N1CCC[C@H]1C(N)=O` (Ac-[hCha]-[Phe(4-F)]-Pro-NH2), the Activity in [3], in assay [6], in assay [8] and in assay [11] was below 40% throughout.
